Source: ChEMBL document CHEMBL2146466, “Evaluation of dimerization-inhibitory activities of cyclic peptides containing a β-hairpin loop sequence of the EGF receptor” (2012)
Active and inactive are the calls of the source. The calls are words filed in the database; no cut-off is given here. Where a SMILES comes first, the peptide text is derived from it.

How the values were obtained:
A-431 = assay: Antiproliferative activity against human A431 cells at 10 uM after 3 days by WST-8 assay; format: functional; settings: A-431, 72 h
How it was run: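 A431 cells in DMEM with 10% FBS were seeded at 5×10^3 cells/well and grown 24 h at 37 °C, 5% CO₂. Peptide at 10 µM, or distilled water as the 100% growth control, was added and cells were re-incubated 24 h for three consecutive days. WST-8 was then added for 90 min and absorbance read at 450 nm (reference 655 nm). Six replicate wells, three independent repeats; mean ± SD.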

[1] = molecular target: Epidermal growth factor receptor (Homo sapiens) (UniProt P00533); assay: Inhibition of human recombinant EGF receptor autophosphorylation expressed in A431 cells at 10 uM after 5 mins by immunoblotting analysis; format: cell-based; settings: A-431
Chain of Epidermal growth factor receptor (Homo sapiens) (P00533 whole entry): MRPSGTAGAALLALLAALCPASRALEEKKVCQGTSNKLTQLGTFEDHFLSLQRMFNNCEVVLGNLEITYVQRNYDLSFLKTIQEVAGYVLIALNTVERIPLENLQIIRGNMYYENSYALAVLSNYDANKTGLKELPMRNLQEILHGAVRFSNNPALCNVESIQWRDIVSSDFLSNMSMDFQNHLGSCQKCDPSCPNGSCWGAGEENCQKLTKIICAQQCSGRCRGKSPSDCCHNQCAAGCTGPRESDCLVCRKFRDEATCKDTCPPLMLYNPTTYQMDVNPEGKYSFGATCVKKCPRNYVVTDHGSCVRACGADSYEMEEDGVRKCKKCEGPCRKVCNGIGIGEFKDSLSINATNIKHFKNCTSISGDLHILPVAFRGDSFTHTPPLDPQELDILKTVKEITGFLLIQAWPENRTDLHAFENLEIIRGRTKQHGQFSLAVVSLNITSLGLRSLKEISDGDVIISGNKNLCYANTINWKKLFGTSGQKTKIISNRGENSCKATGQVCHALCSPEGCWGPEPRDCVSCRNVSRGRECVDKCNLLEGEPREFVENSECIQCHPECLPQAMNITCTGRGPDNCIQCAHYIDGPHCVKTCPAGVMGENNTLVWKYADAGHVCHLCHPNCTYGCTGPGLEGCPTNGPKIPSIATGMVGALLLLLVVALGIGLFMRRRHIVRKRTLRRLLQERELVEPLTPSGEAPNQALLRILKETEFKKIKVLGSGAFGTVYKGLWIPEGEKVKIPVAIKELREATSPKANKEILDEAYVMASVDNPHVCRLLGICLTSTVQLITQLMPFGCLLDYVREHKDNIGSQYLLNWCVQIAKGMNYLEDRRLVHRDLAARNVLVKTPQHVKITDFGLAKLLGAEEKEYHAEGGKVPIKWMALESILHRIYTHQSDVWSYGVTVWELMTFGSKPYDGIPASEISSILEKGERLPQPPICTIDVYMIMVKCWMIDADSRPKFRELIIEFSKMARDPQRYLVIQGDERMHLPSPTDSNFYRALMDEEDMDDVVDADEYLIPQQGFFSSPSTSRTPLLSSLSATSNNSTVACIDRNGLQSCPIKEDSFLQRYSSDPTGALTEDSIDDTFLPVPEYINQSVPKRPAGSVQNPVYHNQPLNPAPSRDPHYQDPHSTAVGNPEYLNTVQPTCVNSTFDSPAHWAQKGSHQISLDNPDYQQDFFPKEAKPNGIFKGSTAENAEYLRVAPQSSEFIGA
How it was run: (§1)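 A431 cells were seeded at 1×10^4/well, grown 4 days, then starved 24 h in serum-free medium with 1 mg/mL BSA. Cells were given peptide or PBS for 1 h at 37 °C, then 100 ng/mL human EGF for 5 min. Lysates in NP-40 buffer were diluted to 500 µg/mL protein and run on SDS-PAGE. Blots were probed with anti-EGFR pY1068, then stripped and re-probed for total EGFR. Mean of two independent experiments in duplicate.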

[2] = molecular target: Epidermal growth factor receptor (Homo sapiens) (UniProt P00533); assay: Inhibition of human recombinant EGF receptor autophosphorylation expressed in A431 cells at 1 nM after 5 mins by immunoblotting analysis; format: cell-based; settings: A-431; how it was run: as §1
[3] = molecular target: Epidermal growth factor receptor (Homo sapiens) (UniProt P00533); assay: Human recombinant EGF receptor dimer amount expressed in A431 cells at 10 uM after 10 mins by immunoblotting analysis relative to control; settings: A-431
[4] = molecular target: Epidermal growth factor receptor (Homo sapiens) (UniProt P00533); assay: Inhibition of human recombinant EGF receptor dimerization expressed in A431 cells at 10 uM after 10 mins by immunoblotting analysis relative to CYNPTTYQMC; format: cell-based; settings: A-431
[5] = molecular target: Epidermal growth factor receptor (Homo sapiens) (UniProt P00533); assay: Inhibition of human recombinant EGF receptor dimerization expressed in A431 cells at 10 uM after 10 mins by immunoblotting analysis relative to control; format: cell-based; settings: A-431
How it was run: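 Confluent A431 cells were solubilized in 20 mM HEPES pH 7.4 with 1% Triton X-100, 10% glycerol, 1 mM EGTA and 1 mM PMSF, and the extract was spun at 250,000×g. Supernatant at 2 µg/µL protein was pre-treated 60 min with 10 µM peptide, then given 0.21 µM human EGF for 10 min. Cross-linking was with 1 mM BS³ for 10 min, quenched with glycine. Dimer and monomer were resolved by SDS-PAGE and anti-EGFR immunoblot, with ECL quantification. Dimer without peptide was set to 1.0; mean ± SD of at least three experiments in duplicate.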

Molecule	cell proliferation (% of vehicle) at 10 µM (A-431) [%]	inhibition [1]	inhibition [2] [%]	residual activity [3] [%]	inhibition [4] [%]	inhibition [5]
H-LVYNKLTFQLEPNPHTK-OH	95					
CSCC[C@H]1NC(=O)[C@H](N)CSSC[C@H](C(=O)O)NC(=O)[C@@H](Cc2ccc(O)cc2)NC(=O)[C@@H](CC(N)=O)NC(=O)[C@H]2CCCN2C(=O)[C@@H]([C@H](C)O)NC(=O)[C@@H]([C@H](C)O)NC(=O)[C@@H](Cc2ccc(O)cc2)NC(=O)[C@@H](CCC(N)=O)NC1=O	81	70%	45	68		
CSCC[C@@H]1NC(=O)[C@H](CCC(N)=O)NC(=O)[C@H](Cc2ccc(O)cc2)NC(=O)[C@H]([C@@H](C)O)NC(=O)[C@H]([C@@H](C)O)NC(=O)[C@@H]2CCCN2C(=O)[C@H](CC(N)=O)NC(=O)[C@H](Cc2ccc(O)cc2)NC(=O)[C@@H](N)CSSC[C@@H](C(=O)O)NC1=O	84	Active		69		
CSCC[C@@H]1NC(=O)[C@H](CCC(N)=O)NC(=O)[C@H](Cc2ccc(O)cc2)NC(=O)[C@@H]2CSSC[C@H](NC(=O)[C@H](Cc3ccc(O)cc3)NC(=O)[C@@H](N)CSSC[C@@H](C(=O)O)NC1=O)C(=O)N1CCC[C@H]1C(=O)N[C@@H]([C@@H](C)O)C(=O)N2 (HELM PEPTIDE1{C.Y.C.P.T.C.Y.Q.M.C}$PEPTIDE1,PEPTIDE1,1:R3-10:R3|PEPTIDE1,PEPTIDE1,3:R3-6:R3$$$V2.0)				83	65	
CSCC[C@H](NC(=O)[C@H](CCC(N)=O)NC(=O)[C@H](Cc1ccc(O)cc1)NC(=O)[C@@H]1CSSC[C@H](NC(=O)[C@H](Cc2ccc(O)cc2)NC(=O)[C@@H](N)CC(C)C)C(=O)N2CCC[C@H]2C(=O)N[C@@H]([C@@H](C)O)C(=O)N1)C(=O)N[C@@H](CC(=O)O)C(=O)O (HELM PEPTIDE1{L.Y.C.P.T.C.Y.Q.M.D}$PEPTIDE1,PEPTIDE1,3:R3-6:R3$$$V2.0)				90	32	
C[C@@H](O)[C@@H]1NC(=O)[C@H]([C@@H](C)O)NC(=O)[C@@H]2CCCN2C(=O)[C@H](CC(N)=O)NC(=O)[C@H](Cc2ccc(O)cc2)NC(=O)[C@@H](N)CSSC[C@@H](C(=O)N[C@@H](CC(=O)O)C(=O)O)NC(=O)[C@H](CCC(N)=O)NC(=O)[C@H](Cc2ccc(O)cc2)NC1=O (HELM PEPTIDE1{C.Y.N.P.T.T.Y.Q.C.D}$PEPTIDE1,PEPTIDE1,1:R3-9:R3$$$V2.0)						inactive
